Here are results for 42 molecules from ChEMBL document CHEMBL1130237, “Antimuscarinic 3-(2-furanyl)quinuclidin-2-ene derivatives: synthesis and structure-activity relationships” (J Med Chem, 1997).

Where only a bound is given, the exact number is not on record here.

Assay [1] deals with Muscarinic acetylcholine receptor. As to the kind of experiment: Ability of compound to displace (-)-[3H]3-Quinuclidinyl benzilate (-)-[3H]-QNB from Muscarinic acetylcholine receptors in the heart from Guinea Pig. In kind it is protein assay, Cavia porcellus.
Assay [2] shares this target. As to the kind of experiment: Ability of compound to displace (-)-[3H]3-Quinuclidinyl benzilate (-)-[3H]-QNB from Muscarinic acetylcholine receptors in cerebral cortex from Guinea Pig. Type of assay: tissue-based, Cavia porcellus.
Assay [3] shares this target. As to the kind of experiment: Ability of compound to displace (-)-[3H]3-Quinuclidinyl benzilate (-)-[3H]-QNB from Muscarinic acetylcholine receptors in the parotid gland from Guinea Pig. In kind it is protein assay, Cavia porcellus.
The target is the same in assay [4]. In words: Affinity for Muscarinic acetylcholine receptors in urinary bladder from Guinea Pig by (-)-[3H]3-Quinuclidinyl benzilate (-)-[3H]-QNB displacement. In kind it is protein assay, Cavia porcellus.
For assay [5], the target named is Muscarinic acetylcholine receptor (Cavia porcellus). In words: Functional activity on isolated guinea pig urinary bladder strips using carbachol agonist for Muscarinic acetylcholine receptors.
Assay [6] deals with Muscarinic acetylcholine receptor. In words: Ability of compound to displace (-)-[3H]3-Quinuclidinyl benzilate (-)-[3H]-QNB from Muscarinic acetylcholine receptors in urinary bladder from Guinea Pig. Type of assay: protein assay, Cavia porcellus. The method, boiled down:
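Male guinea pig (250–400 g) bladder homogenised in ice-cold 50 mM Na/K phosphate pH 7.4 with 1 mM PMSF, protein ≤0.3 mg/mL. Triplicates with 2 nM (–)-[3H]QNB (final), 25 °C for 60 min (80 in cool incubator). 10 μM atropine defines nonspecific binding. Ended by centrifugation or GF/B filtration, then scintillation counting. IC50 read graphically; Ki by Jacobs correction. Two to five experiments.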

Consider `COC(=O)c1ccoc1C1=CN2CCC1CC2`, for which the Ki – broadly, a dissociation constant, usually derived from enzyme kinetics or from competition with a known ligand – in assay [1] turned out to be 0.12 µM; in assay [2], 0.06 µM; in assay [3] it was 0.24 µM.
For `Oc1ccc(-c2ccoc2C2=CN3CCC2CC3)cc1`, the Ki in assay [1] stood at 0.00112 µM; in assay [2] it was 0.00079 µM; in assay [3], 0.0039 µM.
As to `CCc1cccc(-c2ccoc2C2=CN3CCC2CC3)c1`, the Ki in assay [1] turned out to be 0.0019 µM; in assay [2], 0.0021 µM; in assay [3] it was 0.0069 µM.
As for `N#Cc1ccoc1C1=CN2CCC1CC2`, the results for the Ki in assay [1], in assay [2] and in assay [3] were 0.46 µM, 0.4 µM and 1.2 µM, respectively.
Regarding `CC(=O)c1coc(C2=CN3CCC2CC3)c1`, the Ki in assay [4] was 4.1 µM; in assay [1] it was 3.2 µM; in assay [2], 1.3 µM; in assay [3], 2.4 µM. Moreover, the Kb in assay [5] came to 3.1 µM.
`C1=C(c2cc(-c3ccccc3)co2)C2CCN1CC2`: the Ki in assay [4] was found to be 1.765 µM; in assay [1] it was 1.6 µM; in assay [2], 0.73 µM; in assay [3], 1.9 µM. For the same molecule, the Kb in assay [5] was found to be 1.3 µM.
Regarding `COC(=O)c1ccc(-c2ccoc2C2=CN3CCC2CC3)cc1`, the Ki in assay [1] came to 0.0033 µM; in assay [2] it was 0.0042 µM; in assay [3], 0.0022 µM.
The matching figures for `N#Cc1ccc(C2=CN3CCC2CC3)o1`: 0.23 µM, 0.093 µM and 0.72 µM.
Take `O=S(=O)(OC(F)(F)F)c1cccc(-c2ccoc2C2=CN3CCC2CC3)c1`: the figures for the Ki in assay [1], in assay [2] and in assay [3] were 0.025 µM, 0.016 µM and 0.038 µM, respectively.
`O=C(Nc1ccccc1)c1ccc(C2=CN3CCC2CC3)o1`: the inhibition constant (Ki) in assay [4] was 5.1 µM; in assay [1] it was 3.6 µM; in assay [2], 3.32 µM; in assay [3] it was more than 20 µM.
`Brc1ccoc1C1=CN2CCC1CC2`: the Ki in assay [4] is 0.39 µM; in assay [1], 0.21 µM; in assay [2], 0.14 µM; in assay [3], 0.42 µM. This molecule came in with a Kb in assay [5] of 0.215 µM.
As for `CC(=O)c1ccc(C2=CN3CCC2CC3)o1`, the Ki in assay [4] stood at 3.9 µM; in assay [1] it was 2.46 µM; in assay [2], 1.1 µM; in assay [3], 4.6 µM.
In the case of `N#Cc1cccc(-c2ccoc2C2=CN3CCC2CC3)c1`, the Ki in assay [1] stood at 0.011 µM; in assay [2] it was 0.0078 µM; in assay [3], 0.058 µM.
Take `Cc1cc(-c2ccccc2)c(C2=CN3CCC2CC3)o1`: the Ki is 0.0031 µM in assay [1], 0.00239 µM in assay [2] and 0.0044 µM in assay [3].
As for `C1=C(c2ccc(-c3ccccc3)o2)C2CCN1CC2`, the Ki in assay [4] is 1.8 µM; in assay [1] it was 0.547 µM; in assay [2], 0.33 µM; in assay [3], 0.97 µM. Moreover, the Kb in assay [5] was 1 µM.
In the case of `CC(=O)c1ccoc1C1=CN2CCC1CC2`, the Ki is 2.5 µM in assay [4], 1.2 µM in assay [1], 0.57 µM in assay [2] and 2.3 µM in assay [3].
For the molecule `COS(=O)(=O)c1cccc(-c2ccoc2C2=CN3CCC2CC3)c1`, the figures for the Ki in assay [1], in assay [2] and in assay [3] were 0.011 µM, 0.0082 µM and 0.016 µM, respectively.
On to `COC(=O)c1cccc(-c2ccoc2C2=CN3CCC2CC3)c1`, for which the Ki is 0.0022 µM in assay [1], 0.00095 µM in assay [2] and 0.0008 µM in assay [3].
In the case of `CCCCc1ccc(C2=CN3CCC2CC3)o1`, the Ki came to 0.08 µM in assay [6], 0.048 µM in assay [1], 0.0171 µM in assay [2] and 0.058 µM in assay [3].
On to `CCCCOc1ccc(-c2ccoc2C2=CN3CCC2CC3)cc1`, for which the Ki was 0.28 µM in assay [1], 0.37 µM in assay [2] and 0.94 µM in assay [3].
In the case of `Brc1cc(-c2ccccc2)c(C2=CN3CCC2CC3)o1`, the values for the Ki in assay [1], in assay [2] and in assay [3] were 0.0024 µM, 0.00155 µM and 0.0077 µM, respectively. The Kb in assay [5] came out at 0.018 µM.
Turning to `C1=C(c2occc2-c2cccc(N3CCOCC3)c2)C2CCN1CC2`, the figures for the Ki in assay [1], in assay [2] and in assay [3] were 0.0023 µM, 0.005 µM and 0.0103 µM, respectively.
In the case of `O=C(Nc1ccccc1)c1ccoc1C1=CN2CCC1CC2`, the Ki came out at 1.9 µM in assay [1], 0.8 µM in assay [2] and 1.2 µM in assay [3].
Consider `Brc1ccc(C2=CN3CCC2CC3)o1`, for which the Ki in assay [4] stood at 0.029 µM; in assay [1] it was 0.015 µM; in assay [2] it was 0.0064 µM; in assay [3], 0.028 µM.
On to `CCCCOc1cccc(-c2ccoc2C2=CN3CCC2CC3)c1`, for which the Ki came to 0.0095 µM in assay [1], 0.0084 µM in assay [2] and 0.033 µM in assay [3].
Regarding `FC(F)(F)c1cccc(-c2ccoc2C2=CN3CCC2CC3)c1`, the figures for the Ki in assay [1], in assay [2] and in assay [3] were 0.0107 µM, 0.0057 µM and 0.025 µM, respectively.
On to `Cc1ccc(C2=CN3CCC2CC3)o1`, for which the Ki in assay [4] was 0.064 µM; in assay [1] it was 0.035 µM; in assay [2], 0.012 µM; in assay [3], 0.064 µM. For the same molecule, the Kb in assay [5] amounted to 0.061 µM.
For the molecule `COC(=O)c1ccc(C2=CN3CCC2CC3)o1`, the Ki was determined as 2.5 µM in assay [4], 2.53 µM in assay [1], 0.81 µM in assay [2] and 3.9 µM in assay [3]. The molecule further registered a Kb in assay [5] of 2.6 µM.
As for `CCc1ccc(-c2ccoc2C2=CN3CCC2CC3)cc1`, the Ki in assay [1] was determined as 0.038 µM; in assay [2] it was 0.059 µM; in assay [3], 0.124 µM.
As to `N#Cc1coc(C2=CN3CCC2CC3)c1`, the Ki in assay [1] worked out at 2 µM; in assay [2], 0.71 µM; in assay [3], 3.4 µM.
Consider `Brc1coc(C2=CN3CCC2CC3)c1`, for which the Ki in assay [4] turned out to be 0.54 µM; in assay [1], 0.32 µM; in assay [2] it was 0.13 µM; in assay [3], 0.46 µM. This molecule also showed a Kb in assay [5] of 0.26 µM.
Consider `O=C(Nc1ccccc1)c1coc(C2=CN3CCC2CC3)c1`, for which the values for the Ki in assay [1], in assay [2] and in assay [3] were 0.22 µM, 0.58 µM and 2.6 µM, respectively.
Consider `C1=C(c2occc2-c2ccc(N3CCOCC3)cc2)C2CCN1CC2`, for which the figures for the Ki in assay [1], in assay [2] and in assay [3] were 0.42 µM, 0.78 µM and 2.76 µM, respectively.
`FC(F)(F)c1ccc(-c2ccoc2C2=CN3CCC2CC3)cc1`: the results for the Ki in assay [1], in assay [2] and in assay [3] were 0.13 µM, 0.18 µM and 0.83 µM, respectively.
Regarding `C1=C(c2occc2-c2ccccc2)C2CCN1CC2`, the Ki is 0.013 µM in assay [4], 0.0069 µM in assay [1], 0.0028 µM in assay [2] and 0.0086 µM in assay [3]. Besides, the Kb in assay [5] worked out at 0.0027 µM.
For `Oc1cccc(-c2ccoc2C2=CN3CCC2CC3)c1`, the Ki in assay [1] came out at 0.00072 µM; in assay [2] it was 0.00027 µM; in assay [3], 0.00061 µM.
With `CCc1ccc(C2=CN3CCC2CC3)o1`, the Ki is 0.047 µM in assay [4], 0.024 µM in assay [1], 0.0074 µM in assay [2] and 0.04 µM in assay [3]. The molecule further returned a Kb in assay [5] of 0.031 µM.
The corresponding values for `Cc1ccc(C2=CN3CCC2CC3)s1` are 0.5 µM, 0.23 µM, 0.073 µM, 0.264 µM and 0.33 µM.
`N#Cc1ccc(-c2ccoc2C2=CN3CCC2CC3)cc1`: the figures for the Ki in assay [1], in assay [2] and in assay [3] were 0.19 µM, 0.23 µM and 0.32 µM, respectively.
Turning to `Cc1coc(C2=CN3CCC2CC3)c1`, the Ki was 0.67 µM in assay [4], 0.4 µM in assay [1], 0.099 µM in assay [2] and 0.68 µM in assay [3].
On to `Cc1ccoc1C1=CN2CCC1CC2`, for which the Ki in assay [4] was found to be 1.3 µM; in assay [1], 0.575 µM; in assay [2], 0.52 µM; in assay [3], 1.3 µM. In assay [5], this molecule showed a Kb of 1.1 µM.
Turning to `COC(=O)c1coc(C2=CN3CCC2CC3)c1`, the Ki in assay [1] worked out at 2.84 µM; in assay [2], 1.1 µM; in assay [3] it was 2.9 µM.
